Read-outs that look alike come from different tables or passages of the source.
What was measured:
[1] = test system: Caco-2 / THP-1 coculture; assay: Transepithelial electrical resistance; format: cell-based, human; conditions: LPS +, TMF + (AHR antagonist); metabolites 250 ng/mL
How it was run: (§1)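 Caco-2 grown 18 days on 8 μm transwells to TEER 500 ohm×cm2, set over THP-1 differentiated with PMA (15 nM, 48 h). Pretreatment 24 h with fermented supernatant (50 μL/1 mL) or metabolites (250 ng/mL), with or without AHR antagonist TMF. Challenge with LPS 1 μg/ml, IFN-γ and ATP in both compartments. Read-outs: TEER before and after; kynurenine by chemical assay, % control; IL-1β by ELISA, fold over untreated. n = 4 wells; t-test.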

[2] = format: in vivo, mice; conditions: male, mouse, brain, po; for AUC: over 24 h; for Cmax: n = 6 +/- SEM
[3] = format: in vivo, mice; conditions: male, mouse, plasma, po; for AUC: over 24 h
[4] = test system: IL-1β; assay: IL-1β production; format: cell-based, human; conditions: LPS +, ELISA, metabolites 250 ng/mL
How it was run: as §1

[5] = test system: Kynurenine; assay: Kynurenine production; format: cell-based, human; conditions: LPS +, metabolites 250 ng/mL
How it was run: as §1

[6] = target: T1, aryl hydrocarbon receptor (AHR) (Homo sapiens, UniProt P35869); format: cell-based; conditions: for dependence of the beneficial / anti-inflammatory activity on AHR signaling: LPS-challenged coculture with AHR antagonist TMF; for anti-inflammatory effects (TEER, cytotoxicity, kynurenine, Il-1β gene expression), correlated to Cyp1a1 mRNA expression: LPS-treated coculture, two concentrations (Table S8)
T1 sequence (P35869 11-848): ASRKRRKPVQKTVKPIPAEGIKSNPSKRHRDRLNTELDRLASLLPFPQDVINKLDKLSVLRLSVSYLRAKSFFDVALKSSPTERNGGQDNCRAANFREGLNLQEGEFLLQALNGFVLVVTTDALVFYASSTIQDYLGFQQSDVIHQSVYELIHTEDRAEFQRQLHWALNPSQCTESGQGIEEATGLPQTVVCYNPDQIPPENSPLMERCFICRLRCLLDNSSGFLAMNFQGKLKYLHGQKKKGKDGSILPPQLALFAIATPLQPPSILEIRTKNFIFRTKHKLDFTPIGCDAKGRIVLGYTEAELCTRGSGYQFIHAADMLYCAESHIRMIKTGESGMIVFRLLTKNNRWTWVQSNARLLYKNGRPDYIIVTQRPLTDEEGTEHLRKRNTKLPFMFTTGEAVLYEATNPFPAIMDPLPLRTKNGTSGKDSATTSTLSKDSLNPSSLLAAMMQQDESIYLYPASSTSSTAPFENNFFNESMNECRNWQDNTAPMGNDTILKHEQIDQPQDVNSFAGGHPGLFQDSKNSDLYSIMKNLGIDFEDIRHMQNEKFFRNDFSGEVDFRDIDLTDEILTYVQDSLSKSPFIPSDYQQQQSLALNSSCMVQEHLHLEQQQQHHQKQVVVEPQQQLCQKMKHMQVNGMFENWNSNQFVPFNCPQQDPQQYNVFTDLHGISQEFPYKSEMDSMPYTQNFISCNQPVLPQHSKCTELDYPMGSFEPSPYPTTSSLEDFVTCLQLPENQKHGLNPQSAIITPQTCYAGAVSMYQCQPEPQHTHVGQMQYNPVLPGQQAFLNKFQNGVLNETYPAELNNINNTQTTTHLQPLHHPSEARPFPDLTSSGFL
How it was run: as §1

[7] = test system: THP-1 cells; assay: qPCR gene expression in THP-1 cells of the LPS-challenged coculture; format: cell-based, human; conditions: TMF-treated vs. untreated
[8] = TMF −, fold change from untreated controls

AUC ([2]; Chronic BDPP) [ng·h/mL] | AUC ([2]; Chronic Synbiotic) [ng·h/mL] | Cmax ([2]; Chronic BDPP) [ng/mL] | Cmax ([2]; Chronic Synbiotic) [ng/mL] | Tmax ([2]; Chronic BDPP) [min] | Tmax ([2]; Chronic Synbiotic) [min] | AUC ([3]; Chronic BDPP) [ng·h/mL] | AUC ([3]; Chronic Synbiotic) [ng·h/mL] | Tmax ([3]; Chronic BDPP) [min] | Tmax ([3]; Chronic Synbiotic) [min] | dependence of the beneficial / anti-inflammatory activity on AHR signaling [6] | Tlr4 expression in TMF-treated cultures [7] | Structure (SMILES) | TEER (% Control) [1] [% Control] | IL-1β(Fold Change) ([4]; TMF +) | IL-1β(Fold Change) [4, 8] | Kynurenine (% Change) ([5]; TMF +) | Kynurenine (% Change) ([5]; TMF −) | anti-inflammatory effects (TEER, cytotoxicity, kynurenine, Il-1β gene expression), correlated to Cyp1a1 mRNA expression [6]
– | 1.14 | – | 0.1 ± 0.09 | – | 30 | – | 0.4 | – | 30 | – | – | COc1cc(O)c2c(=O)c(O)c(-c3ccc(O)c(O)c3)oc2c1 [7′-MeQUER, Rhamnetin] | 74.5 ± 2.0 | 8.1 ± 0.4τ Fold Change | 7.9 ± 0.4τ Fold Change | 132.0 ± 13.3 | 119.5 ± 4.3 % Change | –
– | – | – | – | – | – | 52.8 | 51.4 | 18 | 18 | abrogated by TMF | suppressed | O=C(O)/C=C/c1ccc(O)c(O)c1 [CA, Caffeic acid] | 73.2 ± 0.9 | 10.3 ± 0.3τ ^** Fold Change | 4.0 ± 0.3τ Fold Change | 144.1 ± 6.4 | 98.6 ± 7.7τ % Change | dose-dependent anti-inflammatory effects
87.2 | 288 | 25.3 ± 9.6 | 23 ± 2.6 | 18 | 60 | 3.5 | 38.2 | 18 | 30 | independent of AHR signaling | – | O=c1c(O)c(-c2ccc(O)cc2)oc2cc(O)cc(O)c12 [KAMF, Kaempferol] | 75.5 ± 2.1 | 10.1 ± 0.7τ Fold Change | 8.4 ± 0.2τ Fold Change | 131.7 ± 3.9 | 151.0 ± 3.7 % Change | dose-dependent anti-inflammatory effects

More lines, now with the values behind:

Structure (SMILES) | AUC ([2]; Chronic BDPP) [ng·h/mL] | AUC ([2]; Chronic Synbiotic) [ng·h/mL] | Cmax ([2]; Chronic BDPP) [ng/mL] | Cmax ([2]; Chronic Synbiotic) [ng/mL] | Tmax ([2]; Chronic BDPP) [min] | Tmax ([2]; Chronic Synbiotic) [min] | AUC ([3]; Chronic BDPP) [ng·h/mL] | AUC ([3]; Chronic Synbiotic) [ng·h/mL] | Tmax ([3]; Chronic BDPP) [min] | Tmax ([3]; Chronic Synbiotic) [min] | dependence of the beneficial / anti-inflammatory activity on AHR signaling [6] | Tlr4 expression in TMF-treated cultures [7] | TEER (% Control) [1] [% Control] | IL-1β(Fold Change) ([4]; TMF +) | IL-1β(Fold Change) [4, 8] | Kynurenine (% Change) ([5]; TMF +) | Kynurenine (% Change) ([5]; TMF −) | anti-inflammatory effects (TEER, cytotoxicity, kynurenine, Il-1β gene expression), correlated to Cyp1a1 mRNA expression [6]
COc1cc(-c2oc3cc(O)cc(O)c3c(=O)c2O)ccc1O [3′-MeQUER, Isorhamnetin] | 26.9 | 103 | 12.2 ± 6.9 | 28.4 ± 6.3 | 18 | 60 | 15.6 | 72.4 | 15 | 30 | – | – | 73.4 ± 1.2 | 9.4 ± 0.3τ ^* Fold Change | 6.5 ± 0.4τ Fold Change | 129.9 ± 13.8 | 102.3 ± 9.6τ % Change | –
O=C(O)Cc1ccc(O)cc1 [4-HPAA, 4-Hydroxyphenylacetic acid] | 1350 | 1650 | 66.8 ± 4.7 | 108 ± 6.5 | 60 | 60 | 3760 | 4460 | 30 | 18 | abrogated by TMF | suppressed | 70.2 ± 2.0 | 9.8 ± 0.4τ ^** Fold Change | 5.2 ± 0.6τ Fold Change | 120.7 ± 7.9 | – | dose-dependent anti-inflammatory effects
O=C(O)CCc1ccc(O)cc1 [4-HPPA, 3-(4-Hydroxyphenyl)propionic acid] | – | – | – | – | – | – | 406 | 2170 | 30 | 18 | abrogated by TMF | suppressed | 72.3 ± 2.0 | 9.1 ± 0.0τ ^** Fold Change | 6.4 ± 0.3τ Fold Change | 134.3 ± 3.2 | 102.0 ± 2.2τ % Change | dose-dependent anti-inflammatory effects
